Results collected from several papers.
Protocols differ between the studies behind these lines.

| Structure (SMILES) | cell line | test | system | setting | measurement | result |
| --- | --- | --- | --- | --- | --- | --- |
| C#C[C@]1(COP(=O)(O)OP(=O)(O)OP(=O)(O)O)O[C@@H](n2cnc3c(N)nc(F)nc32)C[C@@H]1O | human PBMC |  | plasma | oral, 5 mg, single dose | half-life | 126 h |
| Cc1ccc2cccc(C(=O)O)c2c1 | K562 | cell growth or viability |  |  | IC50 | > 688 µM |
| C=C(C)C(O)Cc1c(O)c(CC=C(C)C)c2occ(-c3ccc(O)cc3)c(=O)c2c1O (centres unmarked) | K562 | cell growth or viability, MTT |  | 100 µg/mL | viability | 71.7% |
| N[C@@H](CC(=O)N1CCN(C(c2ccc(F)cc2)c2ccc(F)cc2)CC1)C(=O)N1Cc2ccccc2C1 | K562 | cell growth or viability, ATP luminescence |  | 60 µM | viability | 7% |
| COc1ccccc1CN[C@H]1C2CCN(CC2)[C@H]1C(c1ccccc1)c1ccccc1 | human PBMC | cell growth or viability, MTS |  |  | CC50 | > 25 µM |
| O=C(O)c1cccc2ccccc12 | K562 | cell growth or viability |  |  | IC50 | > 744 µM |
| CC[C@@H](C)[C@H](N)C(=O)N1Cc2ccccc2C1 | K562 | cell growth or viability, ATP luminescence |  | 60 µM | viability | 92% |
| Clc1ccc(COc2cncc(-c3cnn(C4CCNCC4)c3)c2)c(Cl)c1 | MDCK |  | Caco-2 |  | Papp | 10.9 ×10⁻⁶ cm/s |
| CC(C)=CCc1c(O)c(CC=C(C)C)c2occ(-c3ccc(O)cc3)c(=O)c2c1O | K562 | cell growth or viability, MTT |  | 100 µg/mL | viability | 94% |
| Cc1cn([C@H]2C[C@H](N=[N+]=[N-])[C@@H](CO)O2)c(=O)[nH]c1=O | human PBMC | cell growth or viability |  |  | CC50 | > 100 µM |
| CC(C)/N=C(\N)c1ccc(NC(=O)c2ccc(C(=O)Nc3ccc(/C(N)=N/C(C)C)cc3)cc2)cc1 | K562 | cell growth or viability |  |  | IC50 | 38.8 µM |
